In the RNAGym collection of RNA variant scans (doi:10.1126/science.aae0568):
Variants at the floor of the assay were thinned out.

B1: tRNA (parent)
chain: GUUCCGUUGGCGUAAUGGUAACGCGUCUCCCUCCUAAGGAGAAGACUGCGGGUUCGAGUCCCGUACGGAACG

Variants of: B1
Test: yeast fitness relative to wild type (ratio to wild type); higher = fitter; tRNA-Arg(CCU), competitive growth, 37 C, YPD
Method in brief: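 For this measurement, the tRNA-Arg(CCU) gene was varied by chemical synthesis at a 3% per-site mutation rate across 69 sites, and each variant was placed at the native genomic locus in Saccharomyces cerevisiae. The pooled strains went through a 24-hour competition in YPD at 37°C in six parallel replicates, with amplicons from start and end populations read by 100-nucleotide paired-end sequencing. Darwinian fitness relative to wild type followed from the change in each genotype's frequency. Genotypes needed ≥ 100 starting reads, and estimates < 0.5 were set to 0.5.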
For GUUCCGUUGGCGUAUUGGUAACGCGUCUCCAUCCUAAGGAGAAGACUGGGGGUUCGAGUCCCGUCCGGAACG [A15U C31A C49G A65C], the yeast fitness was ≤ 0.5. For GUUCCGUUGGCGUAAUGGGAACGCGUCUCCCUCCUAAGGAGACGACUGCGGGCUGGAGUCCCGUACGGAUCG [U19G A43C U53C C55G A70U], the yeast fitness was ≤ 0.5. For GUUCCGUUGGCGCAAUGGUAACGCGUCUCCCUCCUAAGGAGAAGACUGCGGGUUAGAGUCCCGUACGGUACG [U13C C55A A69U], the yeast fitness was 0.624. Work on GUUCCGUUGGCGUAAUGGUAACGCGUCUCCCUCCUAAGGAGCGGACUGCGGGUUCGAGUCCCGUACGGAACG [A42C A43G] yielded a yeast fitness of 0.885. GUCCCGUUGGCGUAAUGGUAACGCGUCUCCCUCCUAAGGAGAAGACUGCGGGUUCCAGUCCCGUACGGAACG [U3C G56C] gave a yeast fitness of 0.67. With GUUCCGUUGGCGUAAUGGUGAGGCGUGUCUGUCCUAAGGAGAAGACUGCGCGUCCGAGUCCCGUGCGGAACG [A20G C22G C27G C30U C31G G51C U54C A65G] the yeast fitness was ≤ 0.5. For GUUCCGUUGGCGUAAUGGUAACGCGUCUCCCUCCUAAGGCGUAGACUGGGGGUUCGAGUCCCGUAGGGAACG [A40C A42U C49G C66G], the yeast fitness was 0.612. For GUUGCGUAGGCAUGAUGGUAACGCGUCUCCCUCCUAAGGAGAAGACUACGGGUUCGAGUCCCGUACGGCACG [C4G U8A G12A A14G G48A A69C], the yeast fitness was ≤ 0.5. For GUUCCGUUGGCGUAAUGGUAGUGCGUCUCCCUCCUGAGGAGAAGACUGCGGGCUCGCGUCCCGUACGGUACG [A21G C22U A36G U53C A57C A69U], the yeast fitness was ≤ 0.5. Work on GUUCCGUUGGCGUAAUGGUAACGCGUCUCCCACCUAAGGAGAAGACUGCGGGUUCGAGUCCCGUACCGAACG [U32A G67C] yielded a yeast fitness of 0.732. For GUUCCGUUGGCGUAAUGGUAACGCGUCUGCCUUCUAAGGAGAAGACUGCGGGUUCGAGUCCCGUCCGGAACG [C29G C33U A65C], the yeast fitness was 0.554. For GUUCCCUUGGGGUACUGGUAACGCCUGUCGCUCCUAACGAGAAGACUGCGGGUUCGAGUCGCGGACGGAACG [G6C C11G A15C G25C C27G C30G G38C C61G U64G], the yeast fitness was ≤ 0.5. In the case of GUUCCGUGGGCGUAAUGGUAACGCGUCUCCCUCCAAAGGAGAAGACUGCGGGUUCGAGUCCCGUACGGACCG [U8G U35A A70C], the yeast fitness is reported as 0.524. For GUUCCGUUUGCGUAAUGGUAACGGGUCUCCCUCCUAAGGAGAAGCCUGCGGGUUCGAGUCCCGUACGGAACG [G9U C24G A45C], the yeast fitness was ≤ 0.5. With GUUCCGUUGGCGUAAUGGUGACGCGUCUCCCUCCUAAGGAGAAGACUGCGGGUUCGGGUCUUGUACGGGACG [A20G A57G C61U C62U A69G] the yeast fitness was ≤ 0.5. GUUCCGUUGGCGUAAUGGUAACGCGCUUCCCUCCUAAGGAGAAGACUGCGGGUUCGAGUCCCGUACCGAACG [U26C C27U G67C] gave a yeast fitness of 0.713. For GUUCCGUUGGCGUAAUGGUAACGGGUCUCACUCCUAAGGAGAACACCGCGGGUUCGAGACCCGUACGGAACG [C24G C30A G44C U47C U59A], the yeast fitness was ≤ 0.5. With GUUCCGAUGGCGUAAUGGUAACGCGUCUCCCUCCUAAGGAGAAGACUGCGGGUUCGAGUCCCGUCCGGAACG [U7A A65C] the yeast fitness was 0.917. With GUUCCGUUGGCGUAAUGGUAACGCGUCUCCCUCCUAAGGAGAAGACUGCGGGUUCGAGUCAGGUACGGAACG [C61A C62G] the yeast fitness was 0.619. In the case of GCUCCGUUGGCGUCAUGGUAACGCGUCUCCAUCCUAAGGAGAAGACUGCGGGUUCGAGUCCCGUACGGAACG [U2C A14C C31A], the yeast fitness is reported as ≤ 0.5. Variant GUUCCGUUGGCGUAAUGGUAACGCGUCUCCCUCCUACGGAGAAGACUGCGGGAUCGAGUCCCGUACGGAACG [A37C U53A] has a yeast fitness of 0.632. For GUUCCGUUGGCGUAAUGGUAACGCGUCUCCCUCCUAAGGAGAAAACUGCAGGUUCGAGUCCCGUACGGAACG [G44A G50A], the yeast fitness was 0.891. For GUUCCGUUGGCGUAAUGGUAACGCAUCUCCCUCCUAAGGCGAAGACUGCGGGUUCGAGUCCCGUAUGGACCG [G25A A40C C66U A70C], the yeast fitness was ≤ 0.5. For GAUCCGGUGGCGUAAUGGUAACGGGUCUACCUCCUAAGGAGAUGACUGCGGGAUCGUGUCCCGUUCGGAACG [U2A U7G C24G C29A A43U U53A A57U A65U], the yeast fitness was ≤ 0.5. With GUUCCGGUGGCGUAAUGGUACCGCGUCUCCCUCCUAAGGAGAAGACUGCGAGUUCGAGUCCCGUACGGAACG [U7G A21C G51A] the yeast fitness was ≤ 0.5. In the case of GUUCCGUUGGCGUAAUGGUAACGCGUCUCCCUCCUAAGGAGAAGACUGCGGGUUCGAGUCCCGUACGGUCCG [A69U A70C], the yeast fitness is reported as 1.04. With GUUCCGUUGGCGUCAUGGUAAGGCGUCUCCCUCCUAAGGAGAAGACUGCGGCUUCGAGUCCCGUACGGAACG [A14C C22G G52C] the yeast fitness was ≤ 0.5. GUUCCGUUGGCGUAAUGGUAACGUGUCUCCAUCCUAAGGAGAAGACUGCGGGUGCGAGUCCCGUACGGAACG [C24U C31A U54G] gave a yeast fitness of 0.75. In the case of GUUCCGUUGGGGUAAUGGUAACGCGUCACCCUCCUAAGGAGAAGACUGCGGGUUCGAGUCCCGUACGGAACG [C11G U28A], the yeast fitness is reported as ≤ 0.5. In the case of GUUCCGUUGACGUACUGGUAACGCGUCUCCCUCCUAAGCAGAAGACUGCGGGUUCGAGUCCCGUACGGAACG [G10A A15C G39C], the yeast fitness is reported as ≤ 0.5. For GUUCCGUUGGCGUAAUGGUAACGCGUAUCCCUCCUAAGGAGGAGACUGCGGGUCCGAGUCCCGUACGGAACG [C27A A42G U54C], the yeast fitness was ≤ 0.5. Variant GUUCCGUUGGCGUAAUGGUAAGGCGUCUCCCUCCUAAGGAGAAGACUGUGGGUUCGAGUCCCGUAUGGAACG [C22G C49U C66U] has a yeast fitness of 0.666. Work on GUUCCGUUGGCGUAAUGGUAACGCGUCUCCCUCCUAAGGAGAAGCCUACGGGUUCGAGUCCUGUACGGAACG [A45C G48A C62U] yielded a yeast fitness of 0.606. With GUUCCGUUGGCGUAAGGGUAACGCGUCUCCCUCCUAAGGAGAAGACUGCGGGUUCGAGCGCCGUACGGAACG [U16G U59C C60G] the yeast fitness was ≤ 0.5. With GUUCCGUUGGCGUAAUGGUAACGCGUCUCCCCCCUAAGGAGCACACUGCGGCUUCGAGUCCCGUACGGAACG [U32C A42C G44C G52C] the yeast fitness was 0.548. With GUUCCAUUGGUGCAAUGGUAACGCGUCUCCCUCCUAAGGAGAAGACUGCGGGUUCGAGUCCCGUACGGAGCG [G6A C11U U13C A70G] the yeast fitness was ≤ 0.5. With GUUCCGUUGGCGUAAUGGUCACGUGUCUCCCUCGUAAGGAGAAGACUGCGGGUUCGAGUCCCGUACGGAACG [A20C C24U C34G] the yeast fitness was 0.506. In the case of GUUGCGUUGGUGUAAUGGUAACGCGUCUCCCUCCUAAGGAGAAGACAGCGGGUUCGAGUCCCGUACGGAACG [C4G C11U U47A], the yeast fitness is reported as ≤ 0.5.
